# Experimental data reported in ChEMBL document CHEMBL4041524, “Synthesis and Characterization of a Novel γ-Aminobutyric Acid Type A (GABAA) Receptor Ligand That Combines Outstanding Metabolic Stability, Pharmacokinetics, and Anxiolytic Efficacy” (J Med Chem, 2016).
# Active and inactive are the calls of the source. The calls are words filed in the database; no cut-off is given here.
# Experiments:
# [1] = test system: Liver; assay: Metabolic stability in rat liver microsomes assessed as compound remaining at 4 uM measured after 30 mins in presence of NADPH by LC-MS/MS analysis; type: ADME, microsome; settings: 0.5 h
# Method in brief: (§1)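 Human, mouse or rat liver microsomes were incubated with compound at 4 μM final for 30 min at 37 °C (n = 1). Percent of parent remaining was quantified by LC-MS/MS.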
# [2] = test system: Liver; assay: Metabolic stability in mouse liver microsomes assessed as compound remaining at 4 uM measured after 30 mins in presence of NADPH by LC-MS/MS analysis; type: ADME, microsome; settings: 0.5 h; method in brief: as §1
# [3] = biological target: T1, GABA-A receptor; alpha-1/beta-3/gamma-2 (Homo sapiens, UniProt P14867+P18507+P28472); assay: Binding affinity to human GABAA alpha1beta3gamma2 receptor expressed in HEK293 cells assessed as GABA-induced membrane potential change preincubated for 3 mins followed by addition of GABA measured after 3 mins by FLIPR assay; type: cell-based
# T1 sequence (P14867 whole entry): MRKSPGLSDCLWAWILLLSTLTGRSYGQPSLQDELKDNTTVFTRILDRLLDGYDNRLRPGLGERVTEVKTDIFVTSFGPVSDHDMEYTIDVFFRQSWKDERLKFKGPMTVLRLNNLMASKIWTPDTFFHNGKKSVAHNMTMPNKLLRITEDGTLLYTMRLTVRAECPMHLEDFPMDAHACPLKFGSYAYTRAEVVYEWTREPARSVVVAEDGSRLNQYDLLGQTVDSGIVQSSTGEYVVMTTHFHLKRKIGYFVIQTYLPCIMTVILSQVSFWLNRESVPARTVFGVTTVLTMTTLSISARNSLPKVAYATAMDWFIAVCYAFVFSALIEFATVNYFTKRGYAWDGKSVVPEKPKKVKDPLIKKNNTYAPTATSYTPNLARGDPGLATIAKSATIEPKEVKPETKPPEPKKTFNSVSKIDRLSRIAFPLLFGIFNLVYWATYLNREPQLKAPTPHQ
# T1 sequence (P18507 whole entry): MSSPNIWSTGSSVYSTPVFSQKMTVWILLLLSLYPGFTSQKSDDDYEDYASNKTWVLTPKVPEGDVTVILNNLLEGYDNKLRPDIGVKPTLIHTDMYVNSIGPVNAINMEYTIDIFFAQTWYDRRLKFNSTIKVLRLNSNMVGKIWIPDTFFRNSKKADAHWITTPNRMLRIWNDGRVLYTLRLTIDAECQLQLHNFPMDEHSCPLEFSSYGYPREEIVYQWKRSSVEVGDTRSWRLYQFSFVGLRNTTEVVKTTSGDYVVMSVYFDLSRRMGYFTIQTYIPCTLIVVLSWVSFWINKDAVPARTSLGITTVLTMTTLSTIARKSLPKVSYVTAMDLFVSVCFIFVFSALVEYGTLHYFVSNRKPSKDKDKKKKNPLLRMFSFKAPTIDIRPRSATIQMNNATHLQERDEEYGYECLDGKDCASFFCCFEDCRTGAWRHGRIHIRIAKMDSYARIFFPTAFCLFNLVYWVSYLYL
# T1 sequence (P28472 whole entry): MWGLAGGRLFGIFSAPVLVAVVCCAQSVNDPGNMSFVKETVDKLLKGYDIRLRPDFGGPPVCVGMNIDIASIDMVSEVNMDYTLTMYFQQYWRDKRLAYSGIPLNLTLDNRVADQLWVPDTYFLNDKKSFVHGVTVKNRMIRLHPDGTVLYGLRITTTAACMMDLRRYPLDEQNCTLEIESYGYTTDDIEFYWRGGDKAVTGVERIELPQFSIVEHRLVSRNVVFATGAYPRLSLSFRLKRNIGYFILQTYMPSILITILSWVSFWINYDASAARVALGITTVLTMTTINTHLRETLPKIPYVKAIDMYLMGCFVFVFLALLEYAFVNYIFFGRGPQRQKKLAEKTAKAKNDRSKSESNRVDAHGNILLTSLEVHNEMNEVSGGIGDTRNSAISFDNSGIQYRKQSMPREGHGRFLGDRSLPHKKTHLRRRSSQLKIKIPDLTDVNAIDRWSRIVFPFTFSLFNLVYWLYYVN
# Method in brief: (§2)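 Stably transfected HEK293T cells expressing α1β3γ2 (n = 2) or α3β3γ2 (n = 1) GABAARs. Membrane potential was read as fluorescence changes on a FLIPR Tetra, and EC50 was derived.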
# [4] = test system: Mus musculus; assay: Toxicity in Swiss mouse assessed as change in motor coordination by measuring number of falls from the rotating rod at 30 mg/kg, ip administered 30 mins prior to testing measured for 2 mins by rotarod test relative to control; type: organism-based; settings: in vivo
# Method in brief: (§3)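 The same mice used for marble burying were placed on a rotarod at 4 r.p.m. for 2 min. No fall was scored success, one fall partial, and two falls failure.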
# [5] = test system: Liver; assay: Metabolic stability in human liver microsomes assessed as compound remaining at 4 uM measured after 30 mins in presence of NADPH by LC-MS/MS analysis; type: ADME, microsome; settings: 0.5 h; method in brief: as §1
# [6] = biological target: T2, GABA-A receptor; alpha-3/beta-3/gamma-2 (Homo sapiens, UniProt P18507+P28472+P34903); assay: Binding affinity to human GABAA alpha3beta3gamma2 receptor expressed in HEK293 cells assessed as GABA-induced membrane potential change preincubated for 3 mins followed by addition of GABA measured after 3 mins by FLIPR assay; type: cell-based; method in brief: as §2
# T2 sequence (P18507 whole entry): T1 sequence (P18507 whole entry)
# T2 sequence (P28472 whole entry): T1 sequence (P28472 whole entry)
# T2 sequence (P34903 whole entry): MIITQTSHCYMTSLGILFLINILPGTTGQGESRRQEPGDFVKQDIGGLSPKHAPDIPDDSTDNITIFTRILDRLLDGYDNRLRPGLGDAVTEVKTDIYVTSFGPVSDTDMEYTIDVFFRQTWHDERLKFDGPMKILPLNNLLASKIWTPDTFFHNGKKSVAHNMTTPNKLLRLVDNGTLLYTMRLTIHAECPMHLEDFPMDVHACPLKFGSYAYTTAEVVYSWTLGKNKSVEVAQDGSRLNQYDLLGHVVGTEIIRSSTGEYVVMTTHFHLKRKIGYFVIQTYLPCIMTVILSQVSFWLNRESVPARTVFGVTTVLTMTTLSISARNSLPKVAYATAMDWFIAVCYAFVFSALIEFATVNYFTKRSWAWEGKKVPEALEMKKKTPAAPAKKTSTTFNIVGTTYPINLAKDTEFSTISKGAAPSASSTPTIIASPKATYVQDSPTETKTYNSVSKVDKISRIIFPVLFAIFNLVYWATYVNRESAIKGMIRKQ
# [7] = Cytotoxicity against HEK293T cells assessed as viable cells measured after 18 hrs by CellTiter-Glo assay; type: cell-based, HEK-293T; settings: human, read-out: LD50
# Method in brief: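 HEK293T cells were exposed to compound for 18 h (n = 4). Viable cells were quantified with CellTiter-Glo, and LD50 was derived.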
# [8] = test system: Mus musculus; assay: Anxiolytic-like activity in Swiss Webster mouse marble burying model of anxiety assessed as suppression of marble burying activity at 30 mg/kg, ip administered 30 mins prior to test relative to vehicle-control; type: functional, organism-based
# Method in brief: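 Male NIH Swiss Webster mice (n = 10) received vehicle or compound at 10 or 30 mg/kg i.p. 30 min before marble burying testing. Sedation-like behaviour was noted by observation. Analysis was ANOVA with Dunnett's test vs vehicle.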
# [9] = test system: Mus musculus; assay: Toxicity in Swiss mouse assessed as change in motor coordination by measuring number of falls from the rotating rod at 10 mg/kg, ip administered 30 mins prior to testing measured for 2 mins by rotarod test relative to control; type: organism-based; settings: in vivo; method in brief: as §3
# [10] = Total plasma concentration in Sprague-Dawley rat at 10 mg/kg, po measured after 30 mins by LC-MS/MS analysis; type: ADME, organism-based
# Method in brief: (§4)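 Sprague-Dawley rats (n = 3 per time point) were given 10 mg/kg p.o. Total plasma concentrations were taken at 15, 30, 60 and 120 min. Brain levels of the dosed ligand and of the carboxylic acid metabolite were taken at 60 or 120 min.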
# [11] = Total plasma concentration in Sprague-Dawley rat at 10 mg/kg, po measured after 60 mins by LC-MS/MS analysis; type: ADME, organism-based; method in brief: as §4
# [12] = Total plasma concentration in Sprague-Dawley rat at 10 mg/kg, po measured after 15 mins by LC-MS/MS analysis; type: ADME, organism-based; method in brief: as §4
# [13] = Drug uptake in Sprague-Dawley rat brain at 10 mg/kg, po measured after 120 mins by LC-MS/MS analysis; type: ADME, organism-based; settings: read-out: Drug uptake; method in brief: as §4
# [14] = Total plasma concentration in Sprague-Dawley rat at 10 mg/kg, po measured after 120 mins by LC-MS/MS analysis; type: ADME, organism-based; method in brief: as §4
# [15] = test system: Brain; assay: Drug metabolism in Sprague-Dawley rat brain assessed as (E)-8-ethynyl-6-(pyridin-2-yl)-4H-benzo[f]imidazo[1,5-a][1,4]diazepine-3-carboxylic acid formation at 10 mg/kg, po measured after 120 mins by LC-MS/MS analysis; type: ADME, organism-based; settings: in vivo, 2 h; method in brief: as §4
Compound,Stability [1] [%],Stability [2] [%],EC50 [3] [µM],Activity [4],Stability [5] [%],EC50 [6] [µM],CC50 at 18 h [7] [µM],Activity [8],Activity [9],concentration at 0.5 h [10] [nM],concentration at 1 h [11] [nM],concentration at 0.25 h [12] [nM],concentration at 2 h [13] [nM],concentration at 2 h [14] [nM],Drug metabolism [15] [nM]
C#Cc1ccc2c(c1)C(c1ccccc1F)=NCc1c(C(=O)OCC)ncn1-2,0.5,6.1,> 20,Toxic,6.1,0.029,,,,,,,,,
C#Cc1ccc2c(c1)C(c1ccccn1)=NCc1c(-c3nc(C)no3)ncn1-2,93,85,> 20,Toxic,81,5.15,> 100,Active,Non-Toxic,,,,,,
C#Cc1ccc2c(c1)C(c1ccccc1)=NCc1c(-c3cnco3)ncn1-2,72,73,> 20,Toxic,74,0.321,66.8,Active,Toxic,,,,,,
[2H]C([2H])(C)OC(=O)c1ncn2c1CN=C(c1ccccn1)c1cc(C#C)ccc1-2,77,63,,Toxic,95,,,,,< 12.2,< 12.2,< 12.2,< 12.2,< 12.2,< 12.2
C#Cc1ccc2c(c1)C(c1ccccn1)=NCc1c(C(=O)O)ncn1-2,99,93,> 20,Toxic,96,0.47,,,,293,161,248,< 12.2,37.5,< 12.2
C#Cc1ccc2c(c1)C(c1ccccc1)=NCc1c(C(=O)OCC)ncn1-2,36,6.3,,Toxic,35,,,,,,,,,,
C#Cc1ccc2c(c1)C(c1ccccc1F)=NCc1c(-c3cnco3)ncn1-2,68,78,> 20,Toxic,78,0.011,61.5,Active,Non-Toxic,,,,,,
